Screening results as filed in PubChem.
V-ATPase pH – alters yeast V-ATPase proton transport; AID 504577; S. cerevisiae, pHLuorin cytosolic pH fluorescence; actives 0.37% (n = 350,000); response, % at 10 µM; in the data active = response mostly above about 7.3%, no sharp cut-off; inactive = mostly below about 5.4%; note: actives read high
ASAP1 GAP inh – blocks human ASAP1-stimulated Arf1 GTP hydrolysis | actives 0.19% (n = 360,000) | GDP FP detection | inhibition, % at 16.5 µM; in the data active = inhibition above about 25%
Target sequence (Q9ULH1 325-724 limits assumed): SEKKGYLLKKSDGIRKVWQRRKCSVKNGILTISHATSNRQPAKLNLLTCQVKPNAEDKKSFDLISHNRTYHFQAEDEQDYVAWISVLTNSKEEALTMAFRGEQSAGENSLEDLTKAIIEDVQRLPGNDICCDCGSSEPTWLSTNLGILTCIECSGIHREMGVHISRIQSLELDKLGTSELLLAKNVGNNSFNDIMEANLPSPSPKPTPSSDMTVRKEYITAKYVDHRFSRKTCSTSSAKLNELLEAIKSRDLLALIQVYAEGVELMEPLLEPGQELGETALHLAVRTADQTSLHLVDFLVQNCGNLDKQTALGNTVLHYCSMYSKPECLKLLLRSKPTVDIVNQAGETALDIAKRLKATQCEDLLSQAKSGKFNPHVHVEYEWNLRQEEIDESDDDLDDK
ARFGAP1 inh – inhibits rat ARF GTPase activating protein 1. inhibition, % at 16.5 µM. Q62848. actives 0.26% (n = 360,000). Arfgap1-stimulated ARF1 GTP hydrolysis, GDP FP detection;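 active = inhibition above a per-plate limit, mean inhibition of low control wells plus 3 SD, cut at about 25% in these data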
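System: truncated rat Arfgap1 GAP domain / Medium: HEPES-based buffer, pH 7.5 / Also added: N-terminally truncated human ARF1-GTP substrate / Incubation: enzyme reaction 120 min at 25 °C after 20 min preincubation / Measured by: FP of antibody-bound GDP Alexa 633 tracer, ex 620/em 688 nm / Replicates: singlicate, each compound tested once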
Exocytosis inh – blocks lytic granule exocytosis; TALL-104 LAMP-1 surface exposure, flow cytometry; cells stimulated with thapsigargin and PMA; inhibition, % at 10 µM; actives 0.66% (n = 360,000); AID 651702;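 active = inhibition above about 55%, limit read from the data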
NRP1-CendR mod – NRP-1/CendR interaction modulation. O14786. FAM-RPARPAR peptide binding to NRP-1, fluorescence polarization. inhibition, % at 25 µM. actives 0.85% (n = 360,000). AID 602438;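 active = inhibition or corrected inhibition above about 18%, plus a signal ratio from 0.5 to 1.5, limit read from the data, passing the limit was not always enough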
Exocytosis CP01 – lytic granule exocytosis inhibition; shares compounds with Exocytosis inh; TALL-104 cells, LAMP-1 externalization, flow cytometry; stimulated with PMA plus thapsigargin; inhibition, % at 10 µM; actives 11% (n = 1,500); AID 651954; in the data active = inhibition above about 60%
Numbers stand for hits; n = inactive; x = no result given. Only some compounds are listed: those with a hit (about 2.2% of all), similar ones and a draw of the others.

SMILES | V-ATPase pH | ASAP1 GAP inh | ARFGAP1 inh | Exocytosis inh | NRP1-CendR mod | Exocytosis CP01
COc1ccc(NC(=O)CC2Nc3cccc4cccc(c34)NC2=O)cc1 (centres undefined) | n | n | n | 61 | n | n
CCOC(=O)N[C@@H](Cc1cccnc1)C(=O)N1CCC[C@H]1C(=O)NCCc1ccccc1Cl | x | n | n | x | x | x
Cc1ccc2nc3c(c(Nc4ccc(O)cc4)c2c1)CCC3 | n | n | n | 61 | n | n
COc1cc(CN2CCC(C(=O)NCCC(C)C)CC2)ccc1OCc1ccccc1 | n | n | n | 63 | n | n
O=C(Nc1ccc(Nc2cccnc2)cc1)c1c[nH]c2ccccc12 | x | n | n | x | x | x
COc1ccc(C(=O)C(CN2CCOCC2)c2ccccc2)cc1 (centres undefined) | n | n | n | n | n | x
CCN(CC)S(=O)(=O)c1ccc(/C=C/C(=O)OCC(=O)NNC(=O)c2ccc(OC)cc2)cc1 | n | n | n | n | n | x
COc1ccccc1NC(=O)c1ccc(C(=O)c2ccccc2)o1 | n | n | n | 86 | n | n
CCN1CCN(C(C(=O)NC2CCCCC2)c2ccnc3ccccc23)CC1 (centres undefined) | x | n | n | n | n | x
Cc1cc(C)nc(NS(=O)(=O)c2ccc(NC(=O)COc3ccccc3F)cc2)n1 | n | n | n | n | n | x
COc1cccc(CNC(=O)[C@H]2CCCN2C(=O)[C@H]2CCCN2C(=O)OC(C)(C)C)c1 | x | n | n | x | x | x
COc1ccc(CN2CCN(CCCCOc3ccc(Cl)cc3)CC2)c(OC)c1OC | n | n | n | 76 | n | n
Cc1cc(Nc2cc(F)c(F)c(F)c2)cc(=O)n1-c1cc(F)c(F)c(F)c1 | x | n | n | x | x | x
COc1ccc(CC(=O)Nc2cc(Cl)ccc2N2CCCC2)cc1 | n | n | n | 67 | n | n
Cc1cccc(C)c1OC1(c2ccccc2)OC(=O)c2ccccc21 (centres undefined) | n | n | n | n | n | x
CCN(CC)c1nc(C=Cc2ccc(N(C)C)cc2)c2nccnc2n1 | n | n | n | 73 | n | n
CCOC(=O)C1(CCOc2ccccc2)CCN(Cc2ccccc2O)CC1 | n | n | n | 56 | n | n
CCOC(=O)C1(CCOc2ccccc2)CCN(Cc2cccc(OC)c2OC)CC1 | n | n | n | 75 | n | n
CC1(C(=O)NS(=O)(=O)C2CC2)CCN(C(=O)c2ccc3ccccc3n2)C1 (centres undefined) | x | n | n | n | n | x
COc1ccccc1CN1C[C@@H]2C[C@@H](C3=Cc4cc(Cl)ccc4OC3)N3CCC[C@@]23C1=O | n | n | n | 56 | n | n
COCCNC(=O)C1CCCN(Cc2ccc(C(C)C)cc2)CC1 (centres undefined) | x | n | n | 68 | n | n
c1ccc(OCCN2CCN(C(c3ccccc3)c3ccccc3)CC2)cc1 | n | n | n | 84 | n | n
CCCN(CCC)S(=O)(=O)c1cccc(-c2csc(C)n2)c1 | n | n | n | 59 | n | n
Cc1ccccc1-c1cccc2c3c([nH]c12)[C@@H]1C[C@H]2[C@@H](C(=O)N1CC3)[C@H](C)ON2C | x | n | n | x | x | x
CCOc1nc(Nc2ccc([N+](=O)[O-])cc2)nc(NC(C)(C)C)n1 | n | n | n | n | n | x
SMILES | V-ATPase pH | ASAP1 GAP inh | ARFGAP1 inh | Exocytosis inh | NRP1-CendR mod | Exocytosis CP01
Clc1ccc(CSc2nncn2-c2ccc3c(c2)OCCO3)cc1 | n | n | n | 72 | n | n
Cc1c(NC(=S)N/N=C/C=C/c2ccccc2)c(=O)n(-c2ccccc2)n1C | n | n | n | n | n | x
O=C(NCCc1ccccc1)c1cc2ccccc2oc1=O | n | n | n | n | n | x
O=C(CSc1n[nH]c(=O)n1Cc1ccccc1)Nc1ccc(N2CCOCC2)cc1 | n | n | n | n | n | x
NC1=NC[C@H](Cc2ccc(O)cc2)N1CC1CCCCC1 | n | n | n | 65 | n | n
Cc1ccc(N(C)c2nc(N)nc(N)c2N=O)cc1 | x | n | n | x | x | x
CN1CCN([C@H]2CS(=O)(=O)N[C@@H]2COCc2ccccc2)CC1 | x | n | n | n | n | x
Fc1ccc(-c2cc3nc(-c4ccccc4)cc(N4CCN(CCN5CCOCC5)CC4)n3n2)cc1 | n | n | n | 73 | n | n
